Laboratory results from paper PMC9361925 (RSC Advances, 2022).
Like-named read-outs stand apart in the source and are kept apart here.

Legend:
SK-Lu-1 cells [1] = assay: Cell cycle analysis by flow cytometry; assay type: cell-based, human; settings: 24 h
Method in brief: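 Log-phase SK-LU-1 cells (3 × 10^5 per 25 cm2 flask) treated 24 h with test compound at 0.08, 0.16 or 0.32 μM. Controls: DMSO 0.05%, ellipticine 1.3 μM, vincristine 0.4 and 4 μM. Cells were PBS-washed and fixed in ice-cold 70% ethanol at −20 °C for 2 h. They were then treated with RNase A (1 mg mL−1, 37 °C, 15 min), stained with PI for 30 min and analysed by flow cytometry.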

SK-Lu-1 cells [2] = assay: Cell nucleus staining with Hoechst 33342; assay type: cell-based, human; settings: 0.08 μM, 0.16 μM, and 0.32 μM, 24 h
[3] = tested on: caspase-3/7 activation in human lung SK-LU-1 cancer cells; assay: Caspase-3/7 assay; assay type: cell-based; settings: SK-LU-1 cells, 0.08 μM, 0.16 μM, and 0.32 μM
Method in brief: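 SK-LU-1 cells (2 × 10^5 per well) incubated 5 h at 37 °C, 5% CO2, with test compound at 0.08, 0.16 or 0.32 μM. Controls: ellipticine 1.3 μM, vincristine 4 μM; solvent served as blank. Apo-ONE caspase-3/7 reagent was added, briefly shaken and left at room temperature for 1–18 h. Fluorescence was read at Ex 485/Em 530 nm. Activity = sample RFU minus blank RFU.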

SK-Lu-1 cells [4] = assay: Annexin V FITC and PI flow cytometry assay for apoptosis; assay type: cell-based, human; settings: 24 h; for % Necrotic cells: Annexin-V/PI (Q2-1); for % Late apoptosis cells: Annexin-V/PI (Q2-2); for % Early apoptosis cells: Annexin-V/PI (Q2-4); for % Total apoptosis cells: early + late
Method in brief: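 SK-LU-1 cells (3 × 10^5 per 25 cm2 flask; DMEM, 7–10% FBS, penicillin/streptomycin, 37 °C, 5% CO2) exposed 24 h to test compound. Controls: DMSO 0.5%, ellipticine 1.3 μM, vincristine 0.4 and 4 μM. Cells were harvested, washed in cold PBS and resuspended in annexin-binding buffer. They were stained with FITC-annexin V plus PI (100 μg mL−1 working solution) for 15 min at room temperature, then diluted and analysed by flow cytometry.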

[5] = tested on: epidermoid carcinoma (KB, ATCC number CCL-17); settings: read-out: IC50 KB; KB cells; cited from earlier work
[6] = tested on: hepatocellular carcinoma (HepG2, ATCC number HB-8065); settings: read-out: IC50 HepG2; HepG2 cells; cited from earlier work
[7] = tested on: breast (MCF7, HTB-22™) cancer cell line; settings: read-out: IC50 MCF7; MCF7 cells; cited from earlier work
SK-Lu-1 cells [8] = settings: read-out: IC50 SK-Lu-1; cited from earlier work
[9] = tested on: human embryonic kidney (HEK-293, ATCC number CRL-1573) cell line; settings: read-out: IC50 Hek-293; non-cancerous Hek-293 cells; cited from earlier work
[10] = tested on: epidermoid carcinoma (KB, ATCC number CCL-17); assay: MTT cytotoxicity assay, KB cells; assay type: cell-based; settings: Homo sapiens, 72 h, read-out: IC50 KB
Method in brief: (§1)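 Log-phase cells in DMEM with 7–10% FBS and penicillin/streptomycin (37 °C, 5% CO2) seeded at 3 × 10^4 cells per mL. Exposed 3 days to test compound in DMSO at 1.00, 0.25, 0.0625 and 0.0156 μg mL−1. MTT (5 mg mL−1 stock in 0.1 M PBS, pH 7.4) added for 4 h at 37 °C; formazan dissolved in DMSO, absorbance at 540 nm. Growth inhibition calculated relative to untreated controls.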

[11] = tested on: hepatocellular carcinoma (HepG2, ATCC number HB-8065); assay: MTT cytotoxicity assay, HepG2 cells; assay type: cell-based; settings: Homo sapiens, HepG2, 72 h, read-out: IC50 HepG2
Method in brief: as §1

[12] = tested on: breast (MCF7, HTB-22™) cancer cell line; assay: MTT cytotoxicity assay, MCF7 cells; assay type: cell-based; settings: Homo sapiens, MCF7, 72 h, read-out: IC50 MCF7
Method in brief: as §1

[13] = tested on: lung (A549) cancer cell line; assay: MTT cytotoxicity assay, A549 cells; assay type: cell-based; settings: Homo sapiens, A549, 72 h, read-out: IC50 A549
Method in brief: as §1

[14] = tested on: human embryonic kidney (HEK-293, ATCC number CRL-1573) cell line; assay: MTT cytotoxicity assay, Hek-293 cells; assay type: cell-based; settings: HEK293, 72 h, read-out: IC50 Hek-293
Method in brief: as §1

In the case of `COc1cccc(C2C3=C(COC3=O)NC3=C2C(=O)c2ccccc2C3=O)c1` (centres unmarked) [5a, 11-(3-Methoxyphenyl)-4,11-dihydrobenzo[g]furo[3,4-b]quinoline-1,5,10(3H)-trione], the “Percentage of cell by phases, % G0/G1” value (SK-Lu-1 cells [1]; SK-LU-1, 0.08 μM) is reported as 47.91%, the “Percentage of cell by phases, % G2/M” value (SK-Lu-1 cells [1]; SK-LU-1, 0.08 μM) is reported as 20.58% and the “Percentage of cell by phases, % S” value (SK-Lu-1 cells [1]; SK-LU-1, 0.08 μM) is reported as 30.45%. The “Percentage of cell by phases, % G0/G1” value (SK-Lu-1 cells [1]; SK-LU-1, 0.16 μM) was 0.58%, the “Percentage of cell by phases, % G2/M” value (SK-Lu-1 cells [1]; SK-LU-1, 0.16 μM) was 82.17% and the “Percentage of cell by phases, % S” value (SK-Lu-1 cells [1]; SK-LU-1, 0.16 μM) was 5.78%. For the same compound, the “Percentage of cell by phases, % G0/G1” value (SK-Lu-1 cells [1]; SK-LU-1, 0.32 μM) was 0.28%, the “Percentage of cell by phases, % G2/M” value (SK-Lu-1 cells [1]; SK-LU-1, 0.32 μM) was 84.70% and the “Percentage of cell by phases, % S” value (SK-Lu-1 cells [1]; SK-LU-1, 0.32 μM) was 4.05%. For the same compound, the “changes in cell morphology (Hoechst staining)” value (SK-Lu-1 cells [2]) was “nucleus fragmentation and chromatin condensation”, the “caspase-3/7 activity as compared to Ellipticine (1.3 μM)” value [3] was 4-5 fold and the “% Necrotic cells” value (SK-Lu-1 cells [4]; SK-LU-1, 0.08 μM) was 0.59%. The “% Late apoptosis cells” value (SK-Lu-1 cells [4]; SK-LU-1, 0.08 μM) was 0.82%, the “% Early apoptosis cells” value (SK-Lu-1 cells [4]; SK-LU-1, 0.08 μM) was 1.30% and the “% Total apoptosis cells” value (SK-Lu-1 cells [4]; SK-LU-1, 0.08 μM) was 2.12%. For the same compound, the “% Necrotic cells” value (SK-Lu-1 cells [4]; SK-LU-1, 0.16 μM) was 2.64%, the “% Late apoptosis cells” value (SK-Lu-1 cells [4]; SK-LU-1, 0.16 μM) was 2.40% and the “% Early apoptosis cells” value (SK-Lu-1 cells [4]; SK-LU-1, 0.16 μM) was 7.23%. The “% Total apoptosis cells” value (SK-Lu-1 cells [4]; SK-LU-1, 0.16 μM) was 9.63%, the “% Necrotic cells” value (SK-Lu-1 cells [4]; SK-LU-1, 0.32 μM) was 4.68% and the “% Late apoptosis cells” value (SK-Lu-1 cells [4]; SK-LU-1, 0.32 μM) was 4.25%. For the same compound, the “% Early apoptosis cells” value (SK-Lu-1 cells [4]; SK-LU-1, 0.32 μM) was 11.59%, the “% Total apoptosis cells” value (SK-Lu-1 cells [4]; SK-LU-1, 0.32 μM) was 15.84% and the IC50 [5] was 1230 ± 10 nM. The IC50 [6] was 460 ± 10 nM, the IC50 [7] was greater than 2500 nM and the IC50 (SK-Lu-1 cells [8]) was less than 40 nM. The IC50 [9] was 9350 ± 440 nM.
In the case of `O=C1OCC2=C1C(c1ccccc1)C1=C(N2)C(=O)c2ccccc2C1=O` (centres unmarked) [5d, 11-(Phenyl)-4,11-dihydrobenzo[g]furo[3,4-b]quinoline-1,5,10(3H)-trione], the IC50 [5] is given as 1540 ± 10 nM, the IC50 [6] is given as less than 44 nM and the IC50 [7] is given as 1980 ± 40 nM. For the same compound, the IC50 (SK-Lu-1 cells [8]) was less than 44 nM and the IC50 [9] was 1340 ± 10 nM.
For `O=C1OCC2=C1C(c1ccccc1O)C1=C(N2)C(=O)c2ccccc2C1=O` (centres unmarked) [5h, 11-(2-Hydroxyphenyl)-4,11-dihydrobenzo[g]furo[3,4-b]quinoline-1,5,10(3H)-trione], the IC50 [10] was 570 ± 20 nM, the IC50 [11] was 630 ± 20 nM and the IC50 [12] was 1610 ± 30 nM. The IC50 [13] was 430 ± 10 nM and the IC50 [14] was 2030 ± 60 nM.
For `O=C1OCC2=C1C(c1ccc(O)cc1)C1=C(N2)C(=O)c2ccccc2C1=O` (centres unmarked) [5i, 11-(4-Hydroxyphenyl)-4,11-dihydrobenzo[g]furo[3,4-b]quinoline-1,5,10(3H)-trione], the IC50 [10] was greater than 2500 nM, the IC50 [11] was greater than 2500 nM and the IC50 [12] was 2230 ± 60 nM. The IC50 [13] was 1590 ± 30 nM and the IC50 [14] was 6460 ± 150 nM.
For `O=C1OCC2=C1C(c1ccc([N+](=O)[O-])cc1)C1=C(N2)C(=O)c2ccccc2C1=O` (centres unmarked) [5j, 11-(4-Nitrophenyl)-4,11-dihydrobenzo[g]furo[3,4-b]quinoline-1,5,10(3H)-trione], the IC50 [10] was greater than 2500 nM, the IC50 [11] was greater than 2500 nM and the IC50 [12] was greater than 2500 nM. For the same compound, the IC50 [13] was 1120 ± 40 nM and the IC50 [14] was 7170 ± 160 nM.
With `N#Cc1ccc(C2C3=C(COC3=O)NC3=C2C(=O)c2ccccc2C3=O)cc1` (centres unmarked) [5k, 4-(1,5,10-Trioxo-1,3,4,5,10,11-hexahydrobenzo[g]furo[3,4-b]quinolin-11-yl)benzonitrile] the IC50 [10] was greater than 2500 nM, the IC50 [11] was greater than 2500 nM and the IC50 [12] was greater than 2500 nM. The IC50 [13] was 2030 ± 50 nM and the IC50 [14] was greater than 20000 nM.
